Assay [1] in a line: Inhibition of Trichomonas vaginalis G3 AE1 expressed in Pichia pastoris after 20 mins. The gist of the method:
(§1)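 Recombinant AE zymogens expressed in Pichia pastoris; SmAE and TvAE1 autoactivated in 0.5 M sodium acetate, 4 mM DTT, pH 4.5, 37 °C, 3 h to overnight; IrAE used without activation. Buffer 0.1 M citrate phosphate, 4 mM DTT, pH 6.8 (SmAE, TvAE1) or pH 5.5 (IrAE). Inhibitor 2.0–0.0002 µM final, 20 min preincubation at room temperature; 10 µM final Cbz-Ala-Ala-Asn-AMC, 20 min; IC50 from RFU/min vs concentration.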

A short description of assay [2]: Inhibition of Ixodes ricinus AE expressed in Pichia pastoris after 20 mins. In a few lines: as §1
Assay [3] is described as follows: Inhibition of Schistosoma mansoni AE expressed in Pichia pastoris after 20 mins. In a few lines:
as §1

For another assay, the system named is Schistosoma mansoni. Put plainly: Inhibition of Schistosoma mansoni AE assessed as ratio of pseudo-first-order inhibition rate constant to inhibitor concentration. In a few lines:
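Autoactivated recombinant SmAE added to six inhibitor concentrations (0–1 µM final) in 0.1 M citrate phosphate, 2 mM DTT, pH 6.8 with 20 µM Cbz-Ala-Ala-Asn-AMC; progress followed every 2 s for 30 min at 25 °C (ex 355, em 460 nm); kobs/[I] by nonlinear regression, corrected for substrate by factor 1.33.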

What is called IC50 is the midpoint of a concentration-inhibition curve. Low values mean higher potency, high ones lower potency. Turning to `COc1ccc(CN(Cc2ccccc2)C(=O)/C=C/C(=O)N(CC(N)=O)NC(=O)[C@H](C)NC(=O)[C@H](C)NC(=O)OCc2ccccc2)cc1`, the half-maximal inhibitory concentration (IC50) in assay [1] worked out at 2.3 nM; in assay [2] it was 12 nM; in assay [3], 90 nM.

For `C[C@H](NC(=O)OCc1ccccc1)C(=O)N[C@@H](C)C(=O)NN(CC(N)=O)C(=O)/C=C/C(=O)N1CCc2ccccc2C1`, the IC50 in assay [1] amounted to 10 nM; in assay [2] it was 25 nM; in assay [3], 200 nM.

Take `C[C@H](NC(=O)OCc1ccccc1)C(=O)N[C@@H](C)C(=O)NN(CC(N)=O)C(=O)/C=C/C(=O)NCc1ccc(F)cc1`: the IC50 in assay [1] worked out at 75 nM; in assay [2] it was 250 nM; in assay [3], 800 nM.

`C[C@H](NC(=O)OCc1ccccc1)C(=O)N[C@@H](C)C(=O)NN(CC(N)=O)C(=O)/C=C/C(=O)N1CC=C(c2ccccc2)CC1`: the half-inhibitory concentration (IC50) in assay [1] was 10 nM; in assay [2], 85 nM; in assay [3], 750 nM.

On to `C[C@H](NC(=O)OCc1ccccc1)C(=O)N[C@@H](C)C(=O)NN(CC(N)=O)C(=O)/C=C/C(=O)N(Cc1ccccc1)c1ccccc1`, for which the concentration for half-maximal inhibition (IC50) is under 1 nM in assay [1], under 1 nM in assay [2] and 70 nM in assay [3].

Turning to `C[C@H](NC(=O)OCc1ccccc1)C(=O)N[C@@H](C)C(=O)NN(CC(N)=O)C(=O)/C=C/c1cccnc1`, the IC50 in assay [1] is 8000 nM; in assay [2], 15000 nM; in assay [3] it was over 2000 nM.

Consider `C[C@H](NC(=O)OCc1ccccc1)C(=O)N[C@@H](C)C(=O)NN(CC(N)=O)C(=O)/C=C/C(=O)N(C)CCc1ccccc1`, for which the concentration for half-maximal inhibition (IC50) amounted to 50 nM in assay [1] and 600 nM in assay [3].

In the case of `C[C@H](NC(=O)OCc1ccccc1)C(=O)N[C@@H](C)C(=O)NN(CC(N)=O)C(=O)/C=C/C(=O)N1CCCc2ccccc21`, the results for the 50% inhibitory concentration (IC50) in assay [1], in assay [2] and in assay [3] were 3.5 nM, 4 nM and 70 nM, respectively.

Consider `C[C@H](NC(=O)OCc1ccccc1)C(=O)N[C@@H](C)C(=O)NN(CC(N)=O)C(=O)/C=C/C(=O)N(Cc1ccccc1)Cc1ccc2ccccc2c1`, for which the IC50 in assay [1] stood at 6 nM; in assay [2] it was 8 nM; in assay [3] it was 70 nM. In addition, the Ratio with Schistosoma mansoni is 6100 M⁻¹ s⁻¹.

Turning to `C[C@H](NC(=O)OCc1ccccc1)C(=O)N[C@@H](C)C(=O)NN(CC(N)=O)C(=O)/C=C/C(=O)Nc1ccccc1`, the half-maximal inhibitory concentration (IC50) in assay [1] was found to be 20 nM; in assay [2], 10 nM; in assay [3] it was 700 nM.

For `C[C@H](NC(=O)OCc1ccccc1)C(=O)N[C@@H](C)C(=O)NN(CC(N)=O)C(=O)/C=C/C(=O)NCc1ccccc1`, the IC50 in assay [1] came to 10 nM; in assay [2], 200 nM; in assay [3], 1000 nM.

In the case of `CCCCN(CCCC)C(=O)/C=C/C(=O)N(CC(N)=O)NC(=O)[C@H](C)NC(=O)[C@H](C)NC(=O)OCc1ccccc1`, the concentration for half-maximal inhibition (IC50) in assay [1] came to 1000 nM; in assay [2], 100 nM; in assay [3], 550 nM.

Consider `C[C@H](NC(=O)OCc1ccccc1)C(=O)N[C@@H](C)C(=O)NN(CC(N)=O)C(=O)/C=C/C(=O)N(Cc1ccccc1)Cc1cccc2ccccc12`, for which the 50% inhibitory concentration (IC50) in assay [1] is under 1 nM; in assay [2], 6 nM; in assay [3] it was 62 nM. Further, the Ratio in the assay on Schistosoma mansoni was determined as 6180 M⁻¹ s⁻¹.

For `C[C@H](NC(=O)OCc1ccccc1)C(=O)N[C@@H](C)C(=O)NN(CC(N)=O)C(=O)/C=C/C(=O)N1Cc2ccccc2C1`, the IC50 amounted to 20 nM in assay [1], 4.5 nM in assay [2] and 300 nM in assay [3].

Take `C[C@H](NC(=O)OCc1ccccc1)C(=O)N[C@@H](C)C(=O)NN(CC(N)=O)C(=O)/C=C/C(=O)N1CCCCC1`: the 50% inhibitory concentration (IC50) in assay [1] was found to be 500 nM; in assay [3], 1000 nM.

Regarding `C[C@H](NC(=O)OCc1ccccc1)C(=O)N[C@@H](C)C(=O)NN(CC(N)=O)C(=O)/C=C/C(=O)N(Cc1ccccc1)Cc1ccc(F)cc1`, the half-inhibitory concentration (IC50) in assay [1] is under 1 nM; in assay [2], 700 nM; in assay [3], 60 nM.

Take `C[C@H](NC(=O)OCc1ccccc1)C(=O)N[C@@H](C)C(=O)NN(CC(N)=O)C(=O)/C=C/C(=O)N(Cc1ccco1)Cc1ccco1`: the half-maximal inhibitory concentration (IC50) in assay [1] was found to be 5000 nM; in assay [2], 15000 nM; in assay [3] it was 900 nM.

For the compound `C[C@H](NC(=O)OCc1ccccc1)C(=O)N[C@@H](C)C(=O)NN(CC(N)=O)C(=O)/C=C/C(=O)N(C)c1ccccc1`, the IC50 worked out at 5 nM in assay [1], 1.8 nM in assay [2] and 60 nM in assay [3].

Take `C[C@H](NC(=O)OCc1ccccc1)C(=O)N[C@@H](C)C(=O)NN(CC(N)=O)C(=O)/C=C/C(=O)N(C)C(Cc1ccccc1)C(=O)N(C)CCc1ccccc1` (some centres not stated): the results for the concentration for half-maximal inhibition (IC50) in assay [1], in assay [2] and in assay [3] were 80 nM, 300 nM and 750 nM, respectively.

For the compound `CCOC(=O)/C=C/C(=O)N(CC(N)=O)NC(=O)[C@H](C)NC(=O)[C@H](C)NC(=O)CCCC[C@@H]1SC[C@@H]2NC(=O)N[C@@H]21`, the half-inhibitory concentration (IC50) in assay [1] is under 10 nM; in assay [2], 2.8 nM; in assay [3], 10 nM.

With `C[C@H](NC(=O)OCc1ccccc1)C(=O)N[C@@H](C)C(=O)NN(CC(N)=O)C(=O)/C=C/c1ccco1`, the 50% inhibitory concentration (IC50) in assay [2] was 7500 nM; in assay [3], over 2000 nM.

These data come from ChEMBL document CHEMBL1150273, “Aza-peptidyl Michael acceptors. A new class of potent and selective inhibitors of asparaginyl endopeptidases (legumains) from evolutionarily diverse pathogens” (J Med Chem, 2008).
